The record followed here is ChEMBL document CHEMBL1629572 (Antimicrob Agents Chemother, 2009).

The nature of experiment [1]: Inhibition of Influenza B virus (B/Malaysia/2506/2004(Victoria)) neuraminidase after 30 mins by fluorescence analysis. The method in brief: (§1)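 Virus NA source was mixed with compound in 32.5 mM MES-NaOH pH 6.5 with 4 mM CaCl2 and preincubated 10 min at room temperature. Reaction ran 30 min at room temperature with 100 μM (final) 4-MU-NANA. Fluorescence was read at ex 360/em 460 nm, in triplicate. IC50 came from linear regression of residual activity against log concentration, using concentrations giving 10–90% residual activity.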

Experiment [2] is described as follows: Inhibition of Influenza B virus (B/Akita/9/2003(Victoria)) neuraminidase after 30 mins by fluorescence analysis. The method in brief: as §1
A short description of experiment [3]: Inhibition of Influenza B virus (B/Ohio/01/2005(Victoria)) neuraminidase after 30 mins by fluorescence analysis. The method in brief:
as §1

A short description of experiment [4]: Inhibition of Influenza B virus (B/Yamagata/398/2003(Victoria)) neuraminidase after 30 mins by fluorescence analysis. The method in brief:
as §1

The target of experiment [5] is T1, Neuraminidase (Influenza A virus, UniProt B4URF0). In words: Inhibition of Influenza A virus (A/Wellington/1/2004(H3N2)) neuraminidase after 30 mins by fluorescence analysis.
For experiment [6], the target named is T1, Neuraminidase. Put plainly: Inhibition of Influenza A virus (A/R(duck/Mongolia/54/01-duck/Mongolia/47/01)([…])) neuraminidase after 30 mins by fluorescence analysis.
Experiment [7] in a line: Inhibition of Influenza B virus (B/Shiga/31/2002(Yamagata)) neuraminidase after 30 mins by fluorescence analysis. The method in brief:
as §1

The target in experiment [8] is T1, Neuraminidase. In words: Inhibition of Influenza A virus (A/Yamagata/83/2006(H1N1)) neuraminidase after 30 mins by fluorescence analysis.
Experiment [9] addresses T1, Neuraminidase. Put plainly: Inhibition of Influenza A virus (A/Yamagata/1/2002(H3N2)) neuraminidase after 30 mins by fluorescence analysis.
Experiment [10] deals with T1, Neuraminidase. In words: Inhibition of Influenza A virus (A/Tokushima/1/2005(H3N2)) neuraminidase after 30 mins by fluorescence analysis.
In the next experiment the test system is Influenza A virus. Put plainly: Antiviral activity against Influenza A virus (A/Puerto Rico/8/1934(H1N1)) infected in mouse infection model at 95 ug/kg, itn administered 4 hrs pre-infection and at 4 hrs and 17 hrs post-infection up to 20 days. The format is functional, organism-based.
Experiment [11] addresses T1, Neuraminidase. In words: Inhibition of Influenza A virus (A/Shiga/5/2002(H3N2)) neuraminidase after 30 mins by fluorescence analysis.
Experiment [12] can be described thus: Inhibition of Influenza B virus (B/Yamagata/1/2005(Yamagata)) neuraminidase after 30 mins by fluorescence analysis. The method in brief: as §1
The target of experiment [13] is T1, Neuraminidase. Put plainly: Inhibition of Influenza A virus (A/duck/England/1/1956(H11N6)) neuraminidase after 30 mins by fluorescence analysis.
Experiment [14] deals with T1, Neuraminidase. In words: Inhibition of Influenza A virus (A/Singapore/1/1957(H2N2)) neuraminidase after 30 mins by fluorescence analysis.
In experiment [15] the target is T1, Neuraminidase. In words: Inhibition of Influenza A virus (A/seal/Massachusetts/1/1980(H7N7)) neuraminidase after 30 mins by fluorescence analysis.
Experiment [16] has as its target T1, Neuraminidase. In words: Inhibition of Influenza A virus (A/Yamagata/2/2002(H3N2)) neuraminidase after 30 mins by fluorescence analysis.
A short description of experiment [17]: Inhibition of Influenza B virus (B/Yamagata/85/2004(Yamagata)) neuraminidase after 30 mins by fluorescence analysis. The method in brief:
as §1

T1 sequence (B4URF0 whole entry): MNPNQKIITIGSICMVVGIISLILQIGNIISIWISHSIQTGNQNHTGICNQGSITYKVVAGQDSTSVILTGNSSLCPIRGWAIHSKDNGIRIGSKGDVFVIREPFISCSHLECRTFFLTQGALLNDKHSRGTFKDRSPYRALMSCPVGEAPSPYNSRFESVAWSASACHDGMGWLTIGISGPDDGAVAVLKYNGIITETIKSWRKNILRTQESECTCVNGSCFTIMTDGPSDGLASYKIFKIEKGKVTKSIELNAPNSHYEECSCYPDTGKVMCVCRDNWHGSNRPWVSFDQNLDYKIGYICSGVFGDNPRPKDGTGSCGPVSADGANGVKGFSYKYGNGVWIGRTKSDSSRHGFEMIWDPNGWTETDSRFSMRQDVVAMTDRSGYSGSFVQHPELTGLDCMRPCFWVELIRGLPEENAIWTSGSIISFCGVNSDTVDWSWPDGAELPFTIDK

One may read the IC50 as the concentration that gives 50% inhibition. Higher therefore signals a need for much substance. As for `CCCCCCCC(=O)OC[C@@H](O)[C@@H](OC)[C@@H]1OC(C(=O)O)=C[C@H](NC(=N)N)[C@H]1NC(C)=O` [LANINAMIVIR OCTANOATE], the concentration for half-maximal inhibition (IC50) in [1] is 11100 nM; in [2] it was 13800 nM; in experiment [3], 12800 nM; in experiment [4] it was 12400 nM; at Neuraminidase [5], 157 nM; against Neuraminidase [6], 276 nM. In addition, the IC50 in [7] was determined as 10500 nM; against Neuraminidase [8], 733 nM; against Neuraminidase [9] it was 56.6 nM; at Neuraminidase [10], 131 nM; at Neuraminidase [11], 64.2 nM; in [12], 3630 nM. The IC50 against Neuraminidase [13] was determined as 262 nM; at Neuraminidase [14] it was 128 nM; on Neuraminidase [15] it was 142 nM; at Neuraminidase [16] it was 46.6 nM; in experiment [17], 7190 nM. The Activity result with Influenza A virus is “Non-toxic”.
